According to ChEMBL document CHEMBL1122494, “New selenium-75 labeled radiopharmaceuticals: selenonium analogues of dopamine” (J Med Chem, 1983):

Columns and labels:
Format in all cases: ADME, organism-based
Rattus norvegicus [1] = test: Distribution of Se-75 activity in Lung of female Sprague-Dawley Rat 60 min after iv administration of compound; conditions: in vivo, 1 h
Summary of the method: (§1)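 Female Sprague-Dawley rats (100-300 g), five per group, got [75Se]selenonium salt in 0.2 mL saline (5-6 μCi) by lateral tail vein. They were killed by cardioectomy under chloroform anesthesia at the stated time. A sample of the large organ was weighed and gamma counted, and counts were converted to % injected dose/g. Values are mean and SEM of five.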

Rattus norvegicus [2] = test: Distribution of Se-75 activity in blood of female Sprague-Dawley Rat 30 min after iv administration of compound; conditions: in vivo, 0.5 h
Summary of the method: (§2)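 Female Sprague-Dawley rats (100-300 g) got 5-6 μCi of [75Se]selenonium salt in 0.2 mL saline via lateral tail vein. Groups of five were anesthetized with chloroform at set times and killed by cardioectomy. Tissues were rinsed, blotted and weighed, then gamma-counted. Values are % injected dose per gram, mean and SEM of five.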

Rattus norvegicus [3] = test: Distribution of Se-75 activity in blood of female Sprague-Dawley Rat 5 min after iv administration of compound; conditions: in vivo; summary of the method: as §2
Rattus norvegicus [4] = test: Distribution of Se-75 activity in blood of female Sprague-Dawley Rat 60 min after iv administration of compound; conditions: in vivo, 1 h; summary of the method: as §2
Rattus norvegicus [5] = test: Distribution of Se-75 activity in Adrenal of female Sprague-Dawley Rat 15 after iv administration of compound; conditions: in vivo
Summary of the method: (§3)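 Female Sprague-Dawley rats (100-300 g), five per group, got [75Se]selenonium salt by lateral tail vein: 0.2 mL saline with 5-6 μCi. Groups were killed by cardioectomy under chloroform anesthesia at the set times. The organ was taken intact, rinsed with saline, blotted, weighed and gamma counted. Values are % injected dose/g, mean and SEM of five.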

Rattus norvegicus [6] = test: Distribution of Se-75 activity in Adrenal of female Sprague-Dawley Rat 30 min after iv administration of compound; conditions: in vivo, 0.5 h; summary of the method: as §3
Rattus norvegicus [7] = test: Distribution of Se-75 activity in Adrenal of female Sprague-Dawley Rat 5 min after iv administration of compound; conditions: in vivo; summary of the method: as §3
Rattus norvegicus [8] = test: Distribution of Se-75 activity in Adrenal of female Sprague-Dawley Rat 60 min after iv administration of compound; conditions: in vivo, 1 h; summary of the method: as §3
Rattus norvegicus [9] = test: Distribution of Se-75 activity in Brain of female Sprague-Dawley Rat 15 min after iv administration of compound; conditions: in vivo, 0.25 h
Rattus norvegicus [10] = test: Distribution of Se-75 activity in Brain of female Sprague-Dawley Rat 5 min after iv administration of compound; conditions: in vivo
Rattus norvegicus [11] = test: Distribution of Se-75 activity in Brain of female Sprague-Dawley Rat 60 min after iv administration of compound; conditions: in vivo, 1 h
Rattus norvegicus [12] = test: Distribution of Se-75 activity in Heart of female Sprague-Dawley Rat 30 min after iv administration of compound; conditions: in vivo, 0.5 h; summary of the method: as §3
Rattus norvegicus [13] = test: Distribution of Se-75 activity in Heart of female Sprague-Dawley Rat 5 min after iv administration of compound; conditions: in vivo; summary of the method: as §3
Rattus norvegicus [14] = test: Distribution of Se-75 activity in Heart of female Sprague-Dawley Rat 60 min after iv administration of compound; conditions: in vivo, 1 h; summary of the method: as §3
Rattus norvegicus [15] = test: Distribution of Se-75 activity in Kidney of female Sprague-Dawley Rat 30 min after iv administration of compound; conditions: in vivo, 0.5 h; summary of the method: as §3
Rattus norvegicus [16] = test: Distribution of Se-75 activity in Kidney of female Sprague-Dawley Rat 5 min after iv administration of compound; conditions: in vivo; summary of the method: as §3
Rattus norvegicus [17] = test: Distribution of Se-75 activity in Liver of female Sprague-Dawley Rat 120 min after iv administration of compound; conditions: in vivo, 2 h; summary of the method: as §1
Rattus norvegicus [18] = test: Distribution of Se-75 activity in Liver of female Sprague-Dawley Rat 15 min after iv administration of compound; conditions: in vivo, 0.25 h; summary of the method: as §1
Rattus norvegicus [19] = test: Distribution of Se-75 activity in Liver of female Sprague-Dawley Rat 240 min after iv administration of compound; conditions: in vivo, 4 h; summary of the method: as §1
Rattus norvegicus [20] = test: Distribution of Se-75 activity in Liver of female Sprague-Dawley Rat 30 min after iv administration of compound; conditions: in vivo, 0.5 h; summary of the method: as §1
Rattus norvegicus [21] = test: Distribution of Se-75 activity in Liver of female Sprague-Dawley Rat 5 min after iv administration of compound; conditions: in vivo; summary of the method: as §1
Rattus norvegicus [22] = test: Distribution of Se-75 activity in Lung of female Sprague-Dawley Rat 15 min after iv administration of compound; conditions: in vivo, 0.25 h; summary of the method: as §1
Rattus norvegicus [23] = test: Distribution of Se-75 activity in Lung of female Sprague-Dawley Rat 30 min after iv administration of compound; conditions: in vivo, 0.5 h; summary of the method: as §1
Rattus norvegicus [24] = test: Distribution of Se-75 activity in Heart of female Sprague-Dawley Rat 15 min after iv administration of compound; conditions: in vivo, 0.25 h; summary of the method: as §3
Rattus norvegicus [25] = test: Tissue radioactivity ratio in Heart to Blood 120 min after Intravenous Injection in rats; conditions: other tissue, 2 h
Summary of the method: (§4)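 Same rat biodistribution: female Sprague-Dawley rats (100-300 g), 5-6 μCi [75Se]selenonium salt in 0.2 mL saline iv by tail vein, five per time point, killed by cardioectomy under chloroform. Ratios are tissue-to-tissue quotients of gamma-counted % injected dose per gram in each organ (adrenal, heart, kidney, liver, blood).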

Rattus norvegicus [26] = test: Tissue radioactivity ratio in Heart to Blood 15 min after Intravenous Injection in rats; conditions: other tissue, 0.25 h; summary of the method: as §4
Rattus norvegicus [27] = test: Tissue radioactivity ratio in Heart to Blood 240 min after Intravenous Injection in rats; conditions: other tissue, 4 h; summary of the method: as §4
Rattus norvegicus [28] = test: Tissue radioactivity ratio in Heart to Blood 30 min after Intravenous Injection in rats; conditions: other tissue, 0.5 h; summary of the method: as §4
Rattus norvegicus [29] = test: Tissue radioactivity ratio in Heart to Blood 5 min after Intravenous Injection in rats; conditions: other tissue; summary of the method: as §4
Rattus norvegicus [30] = test: Tissue radioactivity ratio in Heart to Blood 60 min after Intravenous Injection in rats; conditions: other tissue, 1 h; summary of the method: as §4
Rattus norvegicus [31] = test: Tissue radioactivity ratio in adrenal to Kidney 120 min after Intravenous Injection in rats; conditions: in vivo, 2 h; summary of the method: as §4
Rattus norvegicus [32] = test: Tissue radioactivity ratio in adrenal to Kidney 15 min after Intravenous Injection in rats; conditions: in vivo, 0.25 h; summary of the method: as §4
Rattus norvegicus [33] = test: Tissue radioactivity ratio in adrenal to Kidney 240 min after Intravenous Injection in rats; conditions: in vivo, 4 h; summary of the method: as §4
Rattus norvegicus [34] = test: Tissue radioactivity ratio in adrenal to Kidney 30 min after Intravenous Injection in rats; conditions: in vivo, 0.5 h; summary of the method: as §4
Rattus norvegicus [35] = test: Tissue radioactivity ratio in adrenal to Kidney 5 min after Intravenous Injection in rats; conditions: in vivo; summary of the method: as §4
Rattus norvegicus [36] = test: Tissue radioactivity ratio in adrenal to Liver 120 min after Intravenous Injection in rats; conditions: in vivo, 2 h; summary of the method: as §4
Rattus norvegicus [37] = test: Tissue radioactivity ratio in adrenal to Liver 15 min after Intravenous Injection in rats; conditions: in vivo, 0.25 h; summary of the method: as §4
Rattus norvegicus [38] = test: Tissue radioactivity ratio in adrenal to Liver 30 min after Intravenous Injection in rats; conditions: in vivo, 0.5 h; summary of the method: as §4
Rattus norvegicus [39] = test: Tissue radioactivity ratio in adrenal to Liver 5 min after Intravenous Injection in rats; conditions: in vivo; summary of the method: as §4
Rattus norvegicus [40] = test: Tissue radioactivity ratio in adrenal to Liver 60 min after Intravenous Injection in rats; conditions: in vivo, 1 h; summary of the method: as §4
Rattus norvegicus [41] = test: Tissue radioactivity ratio in adrenal to blood 120 min after Intravenous Injection in rats; conditions: other tissue, 2 h; summary of the method: as §4
Rattus norvegicus [42] = test: Tissue radioactivity ratio in adrenal to blood 30 min after Intravenous Injection in rats; conditions: other tissue, 0.5 h; summary of the method: as §4
Rattus norvegicus [43] = test: Tissue radioactivity ratio in adrenal to blood 5 min after Intravenous Injection in rats; conditions: other tissue; summary of the method: as §4
Rattus norvegicus [44] = test: Tissue radioactivity ratio in adrenal to Kidney 60 min after Intravenous Injection in rats; conditions: in vivo, 1 h; summary of the method: as §4

Work on `C[Se+](C)CCc1ccc(O)c(O)c1.[Cl-]` yielded a Dose/g (Rattus norvegicus [1]) of 0.58%, a Dose/g (Rattus norvegicus [2]) of 0.28% and a Dose/g (Rattus norvegicus [3]) of 0.35%. The Dose/g (Rattus norvegicus [4]) was 0.18%, the Dose/g (Rattus norvegicus [5]) was 0.87% and the Dose/g (Rattus norvegicus [6]) was 0.86%. It also gave a Dose/g (Rattus norvegicus [7]) of 0.78%, a Dose/g (Rattus norvegicus [8]) of 0.87% and a Dose/g (Rattus norvegicus [9]) of 0.01%. For the same molecule, the Dose/g (Rattus norvegicus [10]) was 0.02%, the Dose/g (Rattus norvegicus [11]) was 0.01% and the Dose/g (Rattus norvegicus [12]) was 1.08%. It also gave a Dose/g (Rattus norvegicus [13]) of 2.37%, a Dose/g (Rattus norvegicus [14]) of 0.46% and a Dose/g (Rattus norvegicus [15]) of 1.07%. The Dose/g (Rattus norvegicus [16]) was 2.65%, the Dose/g (Rattus norvegicus [17]) was 0.32% and the Dose/g (Rattus norvegicus [18]) was 2%. The Dose/g (Rattus norvegicus [19]) was 0.23%, the Dose/g (Rattus norvegicus [20]) was 2.73% and the Dose/g (Rattus norvegicus [21]) was 1.86%. It also gave a Dose/g (Rattus norvegicus [22]) of 1.14%, a Dose/g (Rattus norvegicus [23]) of 0.83% and a Dose/g (Rattus norvegicus [24]) of 1.58%. The Ratio (Rattus norvegicus [25]) was 2.62, the Ratio (Rattus norvegicus [26]) was 5.27 and the Ratio (Rattus norvegicus [27]) was 3.2. For the same molecule, the Ratio (Rattus norvegicus [28]) was 3.86, the Ratio (Rattus norvegicus [29]) was 6.77 and the Ratio (Rattus norvegicus [30]) was 2.55. It also gave a Ratio (Rattus norvegicus [31]) of 2.52, a Ratio (Rattus norvegicus [32]) of 0.81 and a Ratio (Rattus norvegicus [33]) of 3.28. It also gave a Ratio (Rattus norvegicus [34]) of 0.81, a Ratio (Rattus norvegicus [35]) of 0.29 and a Ratio (Rattus norvegicus [36]) of 2.28. It also gave a Ratio (Rattus norvegicus [37]) of 0.43, a Ratio (Rattus norvegicus [38]) of 0.31 and a Ratio (Rattus norvegicus [39]) of 0.42. For the same molecule, the Ratio (Rattus norvegicus [40]) was 1.04, the Ratio (Rattus norvegicus [41]) was 9.12 and the Ratio (Rattus norvegicus [42]) was 3.07. The Ratio (Rattus norvegicus [43]) was 2.22 and the Ratio (Rattus norvegicus [44]) was 1.47.

`COc1ccc(CC[Se+](C)C)cc1OC.[I-]` gave a Dose/g (Rattus norvegicus [1]) of 0.38%, a Dose/g (Rattus norvegicus [2]) of 0.22% and a Dose/g (Rattus norvegicus [3]) of 0.34%. It also gave a Dose/g (Rattus norvegicus [4]) of 0.12%, a Dose/g (Rattus norvegicus [5]) of 0.88% and a Dose/g (Rattus norvegicus [6]) of 0.94%. For the same molecule, the Dose/g (Rattus norvegicus [7]) was 0.86%, the Dose/g (Rattus norvegicus [8]) was 0.71% and the Dose/g (Rattus norvegicus [9]) was 0.02%. The Dose/g (Rattus norvegicus [10]) was 0.03%, the Dose/g (Rattus norvegicus [11]) was 0.01% and the Dose/g (Rattus norvegicus [12]) was 0.58%. It also gave a Dose/g (Rattus norvegicus [13]) of 2.38%, a Dose/g (Rattus norvegicus [14]) of 0.27% and a Dose/g (Rattus norvegicus [15]) of 0.99%. For the same molecule, the Dose/g (Rattus norvegicus [16]) was 2.73%, the Dose/g (Rattus norvegicus [17]) was 0.29% and the Dose/g (Rattus norvegicus [18]) was 1.93%. It also gave a Dose/g (Rattus norvegicus [19]) of 0.18%, a Dose/g (Rattus norvegicus [20]) of 1.75% and a Dose/g (Rattus norvegicus [21]) of 2.48%. For the same molecule, the Dose/g (Rattus norvegicus [22]) was 0.097%, the Dose/g (Rattus norvegicus [23]) was 0.75% and the Dose/g (Rattus norvegicus [24]) was 1.16%. For the same molecule, the Ratio (Rattus norvegicus [25]) was 2.12, the Ratio (Rattus norvegicus [26]) was 4.46 and the Ratio (Rattus norvegicus [27]) was 2. It also gave a Ratio (Rattus norvegicus [28]) of 2.64, a Ratio (Rattus norvegicus [29]) of 7 and a Ratio (Rattus norvegicus [30]) of 2.25. The Ratio (Rattus norvegicus [31]) was 2.24, the Ratio (Rattus norvegicus [32]) was 0.68 and the Ratio (Rattus norvegicus [33]) was 4. For the same molecule, the Ratio (Rattus norvegicus [34]) was 0.95, the Ratio (Rattus norvegicus [35]) was 0.31 and the Ratio (Rattus norvegicus [36]) was 2.55. For the same molecule, the Ratio (Rattus norvegicus [37]) was 0.46, the Ratio (Rattus norvegicus [38]) was 0.54 and the Ratio (Rattus norvegicus [39]) was 0.35. It also gave a Ratio (Rattus norvegicus [40]) of 1.14, a Ratio (Rattus norvegicus [41]) of 9.25 and a Ratio (Rattus norvegicus [42]) of 4.27. For the same molecule, the Ratio (Rattus norvegicus [43]) was 2.53 and the Ratio (Rattus norvegicus [44]) was 1.34.
